ChEMBL document CHEMBL4513216, “Probing the Open Global Health Chemical Diversity Library for Multistage-Active Starting Points for Next-Generation Antimalarials” (ACS Infect Dis, 2020)

Test: Toxicity liver stage against HepG2, at 10uM
Format: cell-based
Parameters: test concentration 10 uM, cell line HepG2-A16-CD81EGFP
Conditions: human, HepG2-A16-CD81EGFP cells; read-out: INHIBITION
Outline: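 Uninfected HepG2-A16-CD81EGFP cells, 3 × 10^3 per well, 1536-well, plated on prespotted compound at 10 μM final, parasite-free screening media added to match infected plates; puromycin 10 μM positive, DMSO 0.5% negative; run in parallel with 48 h PbLuc assay at 37 °C, 5% CO2; viability by CellTiter-Glo luminescence, normalized to controls.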

Structure (SMILES)	cytotoxicity at 10 µM
CCS(=O)(=O)N1CCC2(CN(Cc3ccc(C)o3)C2)C1	-109%
CNc1cncc(C2CCCN2Cc2cccc(C)n2)n1 (stereo not drawn)	-8.3%
CCC[C@@H]1CN(Cc2ccc3c(c2)OCCO3)C[C@H]1C(=O)O	0.324%
CCn1c(C)cc(C(=O)N2CCC(Nc3cccnn3)CC2)c1C	4.71%
CCN(CC)C(=O)c1nc2c(s1)CCN(C(=O)CCC(=O)OC)CC2	12.9%
CCC[C@@H]1CN(C(=O)c2cc(-c3cccs3)n(C)n2)C[C@H]1N(C)C	-1.84%
OC1(CNCCCN2CCCc3ccccc32)CNCCOC1 (stereo not drawn)	13.2%
CCC1c2ccccc2CCN1C(=O)c1ccnc(C(=O)OC)c1 (stereo not drawn)	-2.72%
COC(C)(CNS(=O)(=O)c1cn(C)cn1)c1ccccc1F (stereo not drawn)	-8.39%
Cc1ccc(N2CC[C@H]3OCC[C@@]3(C(=O)NCC3CC3)C2)nn1	3.22%
COc1c(C2CCCN2CC(=O)Nc2nccs2)c(C)nn1C (stereo not drawn)	-2.38%
Cc1noc(CC2CCN(Cc3ccc(CCC(C)(C)O)cc3)CC2)n1	-2.18%
Cc1nc2sccn2c1C(=O)N1CCn2nc(C(=O)NC3CC3)cc2C1	9.63%
CSCCC(NC(=O)c1ccccc1)C(=O)N(C)Cc1ccsc1 (stereo not drawn)	7.17%
CCn1cc(CN2CCCN(C(=O)c3ccn(C)c(=O)c3)CC2)cn1	-0.794%
O=C(NCc1ccccc1CN1CCC(O)CC1)Nc1cccnc1	-8.8%
CC[C@H]1CN2CC[C@H]1C[C@@H]2CNC(=O)c1ccco1	3.46%
O=C(C1=CCCC1)N1C[C@H](Oc2cccnc2)[C@H]2OCCC[C@H]21	-8.42%
CN(C)c1cc(CNC(=O)c2ccccc2S(C)(=O)=O)ccn1	-10.7%
Cc1ccc(-n2cccn2)cc1S(=O)(=O)N1C[C@H]2CC[C@@H](C1)N(C)C2	1.62%
Cc1cc(-c2ccc(C(C)N3CCOCC3)cc2)cnc1N (stereo not drawn)	-2.36%
CCn1ncc2c1C(COC)N(C(=O)CCc1ccccc1)CC2 (stereo not drawn)	-96.8%

Structure (SMILES)	cytotoxicity at 10 µM
Cc1nc(Cn2c(=O)cnc3ccccc32)n(C)n1	-0.825%
CCn1nc(CNC(=O)C2CCCN(C(=O)COC)C2)c2ccccc21 (stereo not drawn)	-1.29%
CCC1COCCN1C(=O)NCc1cccc(-c2cnn(C)c2)c1 (stereo not drawn)	-1.62%
COc1ccccc1[C@@H]1CN(CC2CCC2)C[C@H]1C(=O)O	-1.02%
CN(CCCNS(=O)(=O)N1CCC2(CC1)OCCO2)c1ccccc1	9.13%
CCn1cc(CNC2CCN(c3cccc(C)c3C)CC2)cn1	-9.99%
CC(C)c1cc(C(=O)N2CCN(CC3CC3)[C@@H]3CS(=O)(=O)C[C@@H]32)no1	-2.19%
CCC(=O)Nc1nnc(CCOc2ccccc2)s1	7.16%
O=C(c1c[nH]cn1)N1CCC(F)(F)C2(CCN(c3cccc(F)c3)C2)C1 (stereo not drawn)	9.58%
COc1ccnc(N2C[C@H]3CC[C@@H](C2)N(CC2CCC2)C3=O)n1	-0.054%
O=C(Nc1cnccn1)[C@H]1CO[C@H]2CCN(c3ncc(F)cn3)C[C@H]2C1	1.2%
CC(C)N1CCC(CC(=O)N2CCC(C(O)c3nccn3C)CC2)CC1 (stereo not drawn)	-0.153%
NC(=O)c1csc(N2C[C@@H](CN3CCC(O)CC3)[C@@H](CO)C2)n1	0.984%
COC(=O)CC1CCN(C(=O)Nc2ccc(-c3ccn[nH]3)cc2)C1 (stereo not drawn)	3.57%
CN1CCCC2(CC1)CCN(C(=O)CCc1ccccc1O)CC2	-32.1%
CCOCC1c2c(ncn2C(C)C)CCN1C(=O)CC (stereo not drawn)	4.17%
COc1cc(N2CCCC3(CCN(c4cccnc4)C3=O)C2)ncn1 (stereo not drawn)	-103%
Cc1cc(C)n(-c2nc(C(=O)NCCN3CCC(C)CC3)cs2)n1	10.2%
COc1ccc(CNC[C@H]2COCc3nc4cccnc4n32)cc1	-0.61%
Oc1cc(C2CCCN(Cc3cccs3)C2)nc(-c2ccccn2)n1 (stereo not drawn)	29.5%
O=C(c1cc2cc(I)ccc2[nH]1)N1CCC(Nc2cccnn2)CC1	-8.12%
CCOCC(=O)NC(C)c1cc(C)ccc1C (stereo not drawn)	5.6%

Structure (SMILES)	cytotoxicity at 10 µM
CC(C)NC(=O)c1nnn(-c2ccc(F)cc2)c1C1CC1	12.1%
Cc1ccc(CNC(=O)CN2CCN(CCO)CC2)s1	9.03%
Cc1cc(NC(=O)CN(C)C2CCCN(c3cccnn3)C2)n(C)n1 (stereo not drawn)	-12.4%
CC(C)C(C)N(C(=O)Cn1nc2n(c1=O)CCCCC2)C1CC1 (stereo not drawn)	-5.77%
Cc1ncsc1CN1C[C@H](OCc2ccncc2)[C@H]2OCCC[C@H]21	-139%
CN1CCc2ncc(CNc3cc(N(C)C)ncn3)n2CC1	0.749%
CC(C(=O)Nc1ccc(Cl)cn1)N1CCc2nn(C)c(=O)cc2C1 (stereo not drawn)	4.81%
Cc1occc1C(=O)N1CCn2c(Cn3cncn3)cnc2C1C (stereo not drawn)	-5.17%
CC(C)Cc1nc(CSC2CCCN(c3cnn(C)c3)C2=O)no1 (stereo not drawn)	17.7%
O=C(CN(Cc1ccccc1)CC1CCOCC1)NC(=O)NC1CC1	-6.49%
CCS(=O)(=O)N1CCC(C(=O)NC(Cc2ccsc2)c2nccs2)CC1 (stereo not drawn)	-2.72%
COC(=O)[C@@H](NC(=O)c1snnc1-c1ccc(OC)cc1)C(C)C	4.96%
O=c1cc(-c2ccncc2)nc(-c2ccc(CN3CC[C@H](O)C3)cc2)[nH]1	4.48%
CC(C)(C)c1noc(CCCC(=O)N2CCNC(=O)CC2)n1	-7.49%
CC(C)c1nc(C2CCCN2Cc2cc(=O)n(C)c(=O)n2C)no1 (stereo not drawn)	-10.7%
Cc1cccc(-c2ccc(C(=O)N3CCN(C(C)C)CC3)c(=O)[nH]2)c1	-3.27%
CC(C)=CCN1CCN(C(=O)c2snnc2C)[C@H]2CS(=O)(=O)C[C@H]21	-0.987%
COc1ccc(CN2CCc3[nH]nc(C(=O)N(C)C)c3C2)cc1	5.18%
CN(C)CCC1CCN(c2cc(N3CCCC3CO)ncn2)CC1 (stereo not drawn)	-6.27%
CC1CN(C)CCN1C(=O)c1cccn1Cc1cccs1 (stereo not drawn)	-14.1%
CCN(Cc1nccn1C)C1CCN(c2ccccc2)C1=O (stereo not drawn)	4.19%
CC(=O)N1CCC(C(=O)N2CCOC(CC3CCCCC3)C2)CC1 (stereo not drawn)	-13.7%

Structure (SMILES)	cytotoxicity at 10 µM
COCCCS(=O)(=O)N1CCN(C(C)(C)CO)CC1	-6.46%
COCCn1cc2c(n1)C(CNC(=O)c1cc(C)[nH]c1C)OCC2 (stereo not drawn)	8.81%
CN(Cc1ccsc1)C(=O)Cn1c(CS(C)(=O)=O)nc2ccccc21	6.96%
CC(C)c1nccn1CCCNC(=O)c1ccc(-c2cn[nH]c2)nc1	-5.84%
COCc1ncc(CN2CCC3(CCNC(=O)CC3)CC2)cn1	-147%
Cc1ccc(S(=O)(=O)NC(=O)c2cccc3c2OCCO3)c(C)c1	3.25%
CN1CCOC(CNCc2csc(C3CCCC3)n2)C1 (stereo not drawn)	-0.383%
O=C(CCC(=O)N1CCc2ccccc2C1)c1cccs1	-61.8%
CCCc1cc(NC2CCc3nc(C(C)C)nn3C2)n2ncnc2n1 (stereo not drawn)	-1.41%
c1ccc(CN(Cc2cccc3cnccc23)CC2CCCO2)nc1 (stereo not drawn)	-5.68%
CSCc1cc(F)ccc1CNCc1ncc[nH]1	11.5%
Cc1cnn(CCNCCCOc2ccc3c(c2)OCO3)c1	-3.6%
Cn1c(CCN2CCN(c3ccc(O)cc3)CC2)nc2ccccc21	-37.5%
O=C1CCC2(CCCN(C(=O)c3ccco3)CC2)N1 (stereo not drawn)	3.17%
COCC1c2c(cnn2CC2CC2)CCN1Cc1cc(C)on1 (stereo not drawn)	5.5%
CC(=O)N1CCC(N2C[C@@H](F)[C@@H](OCc3nc4ncccc4[nH]3)C2)CC1	6.1%
CC(NC(=O)N1CCc2ccccc21)c1nncn1C (stereo not drawn)	-5.3%
COc1ccc(C2(c3nc(-c4cccnc4)no3)CCOCC2)cc1	13.9%
Cc1cnn(C2(C(=O)O)CCN(Cc3oc4ccccc4c3C)CC2)c1	-5.87%
Cc1cc(C)nc(NC(=O)C(C)Oc2ccc3c(c2)OCO3)n1 (stereo not drawn)	-9.9%
CC(C)c1nc(C2CCCN2C(=O)c2nccnc2N)no1 (stereo not drawn)	-1.96%
O=S(=O)(N1CCCC1)N1CCCCC1CCc1ccccc1 (stereo not drawn)	-5.65%

Structure (SMILES)	cytotoxicity at 10 µM
CN1C(=O)CC2(CCN(S(=O)(=O)C3CC3)CC2)c2ccccc21	2.04%
Cc1ccc2oc(N3CCN(CC(=O)NC(C)C)CC3)nc2c1	-10.9%
Cc1nc(C)n(CC2CCCN2CCOc2ccccc2F)n1 (stereo not drawn)	-3.21%
CC1CCCCN1CCNC(=O)c1ccn(-c2cccc(F)c2)n1 (stereo not drawn)	-26%
O=C(Cn1cccn1)N1CCC(Cn2cc(-c3ccsc3)nn2)CC1	-0.554%
Cc1cc(-c2cnc(N3CCC(C(N)=O)CC3)nc2C(C)C)on1	72.2%
CN(C)[C@@H]1COC[C@@H]2CN(Cc3ccc4c(c3)OCO4)C[C@@H]21	2.02%
CCn1c(C)cc(C(=O)N2CCCC(n3nc(C)nc3C)C2)c1C (stereo not drawn)	-11.4%
Cc1nn(C)c2nc(N(Cc3ccncc3)CC3CCCO3)sc12 (stereo not drawn)	9.42%
CN(Cc1ccc(Cl)s1)C(=O)c1ccccc1OCC(N)=O	-9.2%
COCCN1CCc2c(c(COc3cccnc3)nn2C)C1	-113%
Clc1ccc(CN2CCC(C3CCN(Cc4cccnc4)CC3)C2)cc1 (stereo not drawn)	11.3%
Cc1nc(CC(=O)N2CCN(c3ccc(N(C)C)cc3)CC2)cs1	0.236%
c1ccc(CN2CC[C@]3(C[C@@H](Oc4ccccn4)CO3)C2)nc1	-1.88%
CCCn1nc(C)c(-c2cncn2CCN(C)C2CCCC2)c1C	4.16%
COCC1CC2(CCN(Cc3ccoc3)CC2)CN1C(C)C (stereo not drawn)	0.803%
c1ccc(CO[C@@H]2CN(Cc3nccs3)[C@@H]3COC[C@@H]32)nc1	-104%
CCC(CNC(=O)Cn1ccnc1)Oc1cccc(F)c1 (stereo not drawn)	-45.8%
CN(C)CCOc1ccccc1N1CCN(C(=O)c2ccoc2)CC1	24.8%
CCc1ccc(CNC(=O)NC2CCCc3c2cnn3CCO)s1 (stereo not drawn)	-6.78%
